According to ChEMBL document CHEMBL4689842, “EUbOPEN Chemogenomics Library wave 1” (2021):

System: U2OS
Experiment: Multiplex assay against U2OS
Format: toxicity, cell-based
Conditions: human
Method in brief: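 Phenotypes for tubulin, mitochondrial mass and membrane permeability are expressed as per cents of healthy-nucleus cells. Cells were stained live at seeding with Hoechst33342, BioTracker Green Microtubule Cytoskeleton Dye, MitoTracker Red and Annexin V Alexa Fluor 680, then imaged after compound addition on a CQ1 microscope at 37°C and 5% CO2. Machine-learning gating in CellPathfinder separated Hoechst high-intensity objects from normal cells, divided normal cells by nuclear state (healthy, pyknosed, fragmented) and divided pyknosed cells into mitotic or apoptotic.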

[1] = 12 h, 1 µM, compound concentration 1 uM, replicate 1
[2] = 12 h, 1 µM, compound concentration 1 uM, replicate 2
[3] = 12 h, 10 µM, compound concentration 10 uM, replicate 1
[4] = 12 h, 10 µM, compound concentration 10 uM, replicate 2
[5] = 24 h, 1 µM, compound concentration 1 uM, replicate 1
[6] = 24 h, 1 µM, compound concentration 1 uM, replicate 2
[7] = 24 h, 10 µM, compound concentration 10 uM, replicate 1
[8] = 24 h, 10 µM, compound concentration 10 uM, replicate 2
[9] = 48 h, 1 µM, compound concentration 1 uM, replicate 1
[10] = 48 h, 1 µM, compound concentration 1 uM, replicate 2
[11] = 48 h, 10 µM, compound concentration 10 uM, replicate 1
[12] = 48 h, 10 µM, compound concentration 10 uM, replicate 2

Structure (SMILES): COc1ccccc1CN[C@H]1C2CCN(CC2)[C@H]1C(c1ccccc1)c1ccccc1 [CP-96345]
- Population Apoptotic (%) [1]: 22%
- Population Fragmented Nuclei (%) [1]: 14%
- Population Healthy Nuclei (%) [1]: 71%
- Population Hoechst High Intensity Objects (%) [1]: 11%
- Population Membrane Permeable-Phenotype (%) [1]: 8%
- Population Mitochondria Different-Phenotype (%) [1]: 20%
- Population Mitotic Cells (%) [1]: 77%
- Population Normal (%) [1]: 88%
- Population Pyknosed Nuclei (%) [1]: 14%
- Population Tubulin-Different-Phenotype (%) [1]: 16%
- Total Cell Count [1]: 136
- Population Apoptotic (%) [2]: 66%
- Population Fragmented Nuclei (%) [2]: 4%
- Population Healthy Nuclei (%) [2]: 92%
- Population Hoechst High Intensity Objects (%) [2]: 0%
- Population Membrane Permeable-Phenotype (%) [2]: 4%
- Population Mitochondria Different-Phenotype (%) [2]: 7%
- Population Mitotic Cells (%) [2]: 33%
- Population Normal (%) [2]: 100%
- Population Pyknosed Nuclei (%) [2]: 3%
- Population Tubulin-Different-Phenotype (%) [2]: 8%
- Total Cell Count [2]: 90
- Population Apoptotic (%) [3]: 51%
- Population Fragmented Nuclei (%) [3]: 10%
- Population Healthy Nuclei (%) [3]: 65%
- Population Hoechst High Intensity Objects (%) [3]: 6%
- Population Membrane Permeable-Phenotype (%) [3]: 7%
- Population Mitochondria Different-Phenotype (%) [3]: 87%
- Population Mitotic Cells (%) [3]: 48%
- Population Normal (%) [3]: 93%
- Population Pyknosed Nuclei (%) [3]: 24%
- Population Tubulin-Different-Phenotype (%) [3]: 84%
- Total Cell Count [3]: 127
- Population Apoptotic (%) [4]: 50%
- Population Fragmented Nuclei (%) [4]: 2%
- Population Healthy Nuclei (%) [4]: 86%
- Population Hoechst High Intensity Objects (%) [4]: 3%
- Population Membrane Permeable-Phenotype (%) [4]: 1%
- Population Mitochondria Different-Phenotype (%) [4]: 45%
- Population Mitotic Cells (%) [4]: 50%
- Population Normal (%) [4]: 96%
- Population Pyknosed Nuclei (%) [4]: 10%
- Population Tubulin-Different-Phenotype (%) [4]: 26%
- Total Cell Count [4]: 77
- Population Apoptotic (%) [5]: 45%
- Population Fragmented Nuclei (%) [5]: 12%
- Population Healthy Nuclei (%) [5]: 79%
- Population Hoechst High Intensity Objects (%) [5]: 7%
- Population Membrane Permeable-Phenotype (%) [5]: 6%
- Population Mitochondria Different-Phenotype (%) [5]: 13%
- Population Mitotic Cells (%) [5]: 54%
- Population Normal (%) [5]: 92%
- Population Pyknosed Nuclei (%) [5]: 7%
- Population Tubulin-Different-Phenotype (%) [5]: 7%
- Total Cell Count [5]: 154
- Population Apoptotic (%) [6]: 54%
- Population Fragmented Nuclei (%) [6]: 4%
- Population Healthy Nuclei (%) [6]: 85%
- Population Hoechst High Intensity Objects (%) [6]: 2%
- Population Membrane Permeable-Phenotype (%) [6]: 1%
- Population Mitochondria Different-Phenotype (%) [6]: 4%
- Population Mitotic Cells (%) [6]: 45%
- Population Normal (%) [6]: 97%
- Population Pyknosed Nuclei (%) [6]: 9%
- Population Tubulin-Different-Phenotype (%) [6]: 17%
- Total Cell Count [6]: 114
- Population Apoptotic (%) [7]: 75%
- Population Fragmented Nuclei (%) [7]: 18%
- Population Healthy Nuclei (%) [7]: 59%
- Population Hoechst High Intensity Objects (%) [7]: 8%
- Population Membrane Permeable-Phenotype (%) [7]: 6%
- Population Mitochondria Different-Phenotype (%) [7]: 90%
- Population Mitotic Cells (%) [7]: 25%
- Population Normal (%) [7]: 91%
- Population Pyknosed Nuclei (%) [7]: 22%
- Population Tubulin-Different-Phenotype (%) [7]: 69%
- Total Cell Count [7]: 157
- Population Apoptotic (%) [8]: 40%
- Population Fragmented Nuclei (%) [8]: 2%
- Population Healthy Nuclei (%) [8]: 81%
- Population Hoechst High Intensity Objects (%) [8]: 1%
- Population Membrane Permeable-Phenotype (%) [8]: 2%
- Population Mitochondria Different-Phenotype (%) [8]: 31%
- Population Mitotic Cells (%) [8]: 60%
- Population Normal (%) [8]: 98%
- Population Pyknosed Nuclei (%) [8]: 16%
- Population Tubulin-Different-Phenotype (%) [8]: 14%
- Total Cell Count [8]: 92
- Population Apoptotic (%) [9]: 80%
- Population Fragmented Nuclei (%) [9]: 7%
- Population Healthy Nuclei (%) [9]: 85%
- Population Hoechst High Intensity Objects (%) [9]: 3%
- Population Membrane Permeable-Phenotype (%) [9]: 2%
- Population Mitochondria Different-Phenotype (%) [9]: 9%
- Population Mitotic Cells (%) [9]: 20%
- Population Normal (%) [9]: 96%
- Population Pyknosed Nuclei (%) [9]: 6%
- Population Tubulin-Different-Phenotype (%) [9]: 5%
- Total Cell Count [9]: 227
- Population Apoptotic (%) [10]: 62%
- Population Fragmented Nuclei (%) [10]: 5%
- Population Healthy Nuclei (%) [10]: 89%
- Population Hoechst High Intensity Objects (%) [10]: 0%
- Population Membrane Permeable-Phenotype (%) [10]: 4%
- Population Mitochondria Different-Phenotype (%) [10]: 12%
- Population Mitotic Cells (%) [10]: 37%
- Population Normal (%) [10]: 99%
- Population Pyknosed Nuclei (%) [10]: 4%
- Population Tubulin-Different-Phenotype (%) [10]: 21%
- Total Cell Count [10]: 164
- Population Apoptotic (%) [11]: 74%
- Population Fragmented Nuclei (%) [11]: 17%
- Population Healthy Nuclei (%) [11]: 58%
- Population Hoechst High Intensity Objects (%) [11]: 4%
- Population Membrane Permeable-Phenotype (%) [11]: 11%
- Population Mitochondria Different-Phenotype (%) [11]: 78%
- Population Mitotic Cells (%) [11]: 25%
- Population Normal (%) [11]: 95%
- Population Pyknosed Nuclei (%) [11]: 23%
- Population Tubulin-Different-Phenotype (%) [11]: 55%
- Total Cell Count [11]: 194
- Population Apoptotic (%) [12]: 33%
- Population Fragmented Nuclei (%) [12]: 9%
- Population Healthy Nuclei (%) [12]: 80%
- Population Hoechst High Intensity Objects (%) [12]: 1%
- Population Membrane Permeable-Phenotype (%) [12]: 6%
- Population Mitochondria Different-Phenotype (%) [12]: 14%
- Population Mitotic Cells (%) [12]: 66%
- Population Normal (%) [12]: 98%
- Population Pyknosed Nuclei (%) [12]: 10%
- Population Tubulin-Different-Phenotype (%) [12]: 13%
- Total Cell Count [12]: 146
